Measurements collected from several papers.
Read-out: cell growth or viability

| SMILES | cell line | technique | time | IC50 [nM] |
| --- | --- | --- | --- | --- |
| Cc1nc(Nc2ncc(C(=O)Nc3c(C)cccc3Cl)s2)cc(N2CC[C@H](O)C2)n1 | REH | ATP luminescence | 72 h | > 10000 |
| CC(C)(C)c1cnc(CSc2cnc(NC(=O)C3CCN(C(=O)CCCCCCCN4Cc5cc6c(cc5C4)C(=O)N(C4CCC(=O)NC4=O)C6=O)CC3)s2)o1 (stereo not drawn) | REH | MTT | – | 6.6 |
| Cc1cccc(N=C2C(=O)N(Cc3ccc(Br)cc3)c3ccccc32)c1 | L02 | MTT | 48 h | 26000 |
| O=C(NO)c1ccc(Cn2cnc3c(Nc4cccc([N+](=O)[O-])c4)ncnc32)cc1 | NALM-6 | MTT | 72 h | 1900 |
| CCOc1cc2ncc(C#N)c(Nc3ccc(OCc4ccccn4)c(Cl)c3)c2cc1NC(=O)/C=C/CN(C)C | HCC1419 | ATP luminescence | – | 14 |
| C=C[C@]1(C)C=C2CC[C@H]3C(C)(C)CCC[C@]3(C)[C@H]2CC1 | MOLT-3 | XTT | 75 h | 125000 |
| CC(C)c1cccc(C(C)C)c1N=C1C(=O)N(Cc2cccc(Cl)c2)c2ccccc21 | L02 | MTT | 48 h | 72500 |
| CN1C(=O)C(=O)c2cc3c(c4c2c1cc1ccccc14)OCO3 | MOLT-3 | XTT | 75 h | 20400 |
| CC(C)c1cccc(C(C)C)c1N=C1C(=O)N(Cc2ccccc2)c2ccccc21 | L02 | MTT | 48 h | 59000 |
| Nc1ccccc1NC(=O)c1ccc(Cn2cnc3c(Nc4ccc(Br)cc4F)ncnc32)cc1 | NALM-6 | MTT | 72 h | 1540 |
| Cc1ncsc1-c1ccc(CNC(=O)[C@@H]2C[C@@H](O)CN2C(=O)[C@@H](NC(=O)C2(F)CC2)C(C)(C)C)c(OCCOc2ccc(CN3CCN(c4cc(-c5ccccc5O)nnc4N)CC3)cc2)c1 | NCI-H1944 | ATP luminescence | 7 days | 168 |
| CC(C)c1cccc(C(C)C)c1N=C1C(=O)Nc2ccccc21 | L02 | MTT | 48 h | 31600 |
| C(=N\Nc1cc(N/N=C/c2ccc3ccccc3n2)nc(-c2ccccc2)n1)/c1ccc2ccccc2n1 | L02 | MTT | 48 h | > 100000 |
| Nc1ccccc1NC(=O)c1ccc(Cn2cnc3c(Nc4ccc(Cl)cc4)ncnc32)cc1 | NALM-6 | MTT | 72 h | 1550 |
| C(=N\Nc1cc(N/N=C/c2cccc3cccnc23)nc(-c2ccccc2)n1)/c1cccc2cccnc12 | L02 | MTT | 48 h | > 100000 |
| O=C(CCc1ccc(Cl)cc1)N1C(=O)C(=Nc2ccc(Cl)cc2Br)c2ccccc21 | L02 | MTT | 48 h | > 100000 |
| O=C(NO)c1ccc(Cn2cnc3c(Nc4ccc(F)c(Cl)c4)ncnc32)cc1 | NALM-6 | MTT | 72 h | 2020 |
| O=C1C(=Nc2ccccc2I)c2ccccc2N1Cc1cccc(Cl)c1 | L02 | MTT | 48 h | 19100 |
| COc1c(Cl)cccc1Nc1c(-c2ccncc2OC[C@@H]2COCCO2)[nH]c2c1C(=O)NCC2 | HCC1419 | ATP luminescence | – | 6.4 |
| COc1cc([C@@H]2c3cc4c(cc3[C@@H](O[C@@H]3O[C@@H]5CO[C@@H](C)O[C@H]5[C@H](O)[C@H]3O)[C@H]3COC(=O)[C@H]23)OCO4)cc(OC)c1O | MOLT-3 | XTT | – | 61 |
| COc1cc([C@@H]2c3cc4c(cc3[C@@H](O[C@@H]3O[C@@H]5CO[C@@H](C)O[C@H]5[C@H](O)[C@H]3O)[C@H]3COC(=O)[C@H]23)OCO4)cc(OC)c1O | MOLT-3 | XTT | 75 h | 78 |
| Cc1ncsc1-c1ccc([C@H](C)NC(=O)[C@@H]2C[C@@H](O)CN2C(=O)[C@@H](NC(=O)CN2CCN(c3cc(-c4ccccc4O)nnc3N)CC2)C(C)(C)C)cc1 | NCI-H1944 | ATP luminescence | 7 days | 215 |
| CN(C)C(=O)c1cc2cnc(Nc3ccc(-c4ccc5c(=O)cc(N6CCOCC6)oc5c4)cc3)nc2n1C1CCCC1 | Hs68 | ATP luminescence | 72 h | 1150 |
| CCc1ccc(N=C2C(=O)N(Cc3ccccc3)c3ccccc32)cc1 | L02 | MTT | 48 h | 86700 |
